These results are taken from ChEMBL document CHEMBL4622871, “Synthesis, biological evaluation of benzothiazole derivatives bearing a 1,3,4-oxadiazole moiety as potential anti-oxidant and anti-inflammatory agents” (Bioorg Med Chem Lett, 2020).

Experiment [1] in a line: Antioxidant activity assessed as hydrogen peroxide scavenging activity at 100 ug/ml relative to control. It is filed as functional.
Experiment [2] relates to Mus musculus. The experiment can be described thus: Antiinflammatory activity in para-xylene-induced mouse model of ear swelling assessed as inhibition in swelling rate at 100 mg/kg, po treated for 4 hrs followed by xylene addition relative to control. The experiment is classed as functional. An outline of the steps:
(§1)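 Mouse ear edema induced by para-xylene. A single oral dose of 100 mg/kg was given at set intervals (1, 2, 3, 4, 5 or 24 h) before xylene was applied. Each group had 5 mice. The inhibition rate (%) was taken relative to the vehicle group. Indomethacin at 100 mg/kg served as the reference.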

In experiment [3] the test system is Mus musculus. The experiment can be described thus: Antiinflammatory activity in para-xylene-induced mouse model of ear swelling assessed as inhibition in swelling rate at 100 mg/kg, po treated for 24 hrs followed by xylene addition relative to control. It is filed as functional. An outline of the steps:
as §1

In experiment [4] the test system is Mus musculus. The experiment can be described thus: Antiinflammatory activity in para-xylene-induced mouse model of ear swelling assessed as inhibition in swelling rate at 25 mg/kg, po treated for 2 hrs followed by xylene addition relative to control. The experiment is classed as functional. Summed up:
(§2)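 Mouse ear edema induced by para-xylene. Oral doses were 25, 50 or 100 mg/kg, given 2 h before xylene was applied. Each group had 5 mice. The inhibition rate (%) was taken relative to the vehicle group, with indomethacin as the positive control.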

In experiment [5] the test system is Mus musculus. Description: Antiinflammatory activity in para-xylene-induced mouse model of ear swelling assessed as inhibition in swelling rate at 100 mg/kg, po treated for 1 hr followed by xylene addition relative to control. It is filed as functional. Summed up: as §1
Experiment [6] deals with Mus musculus. Description: Antiinflammatory activity in para-xylene-induced mouse model of ear swelling assessed as inhibition in swelling rate at 50 mg/kg, po treated for 2 hrs followed by xylene addition relative to control. It is filed as functional. An outline of the steps:
as §2

Experiment [7] concerns Mus musculus. Description: Antiinflammatory activity in para-xylene-induced mouse model of ear swelling assessed as inhibition in swelling rate at 100 mg/kg, po treated for 2 hrs followed by xylene addition relative to control. It is filed as functional. An outline of the steps:
as §1

Experiment [8] concerns Mus musculus. Description: Antiinflammatory activity in para-xylene-induced mouse model of ear swelling assessed as inhibition in swelling rate at 100 mg/kg, ip relative to control. It is filed as functional. An outline of the steps: (§3)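 Mouse ear swelling induced by para-xylene. Dosing was 100 mg/kg intraperitoneal with DMSO as vehicle, and the vehicle group was also given 100. Each group had 5 mice. Edema was recorded in mg as mean ± S.D., and the inhibition rate (%) was taken relative to the vehicle group. Indomethacin at 100 mg/kg served as the reference.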

Experiment [9] has as its system Mus musculus. Description: Antiinflammatory activity in para-xylene-induced mouse model of ear swelling assessed as inhibition in swelling rate at 100 mg/kg, po treated for 3 hrs followed by xylene addition relative to control. It is filed as functional. An outline of the steps: as §1
The test system of experiment [10] is Mus musculus. Description: Antiinflammatory activity in para-xylene-induced mouse model of ear swelling assessed as edema at 100 mg/kg, ip (reference value: 8.70 +/- 0.90 mg). It is filed as functional. Summed up: as §3
Experiment [11] deals with Mus musculus. Description: Antiinflammatory activity in para-xylene-induced mouse model of ear swelling assessed as inhibition in swelling rate at 100 mg/kg, po treated for 5 hrs followed by xylene addition relative to control. The experiment is classed as functional. An outline of the steps:
as §1

The target of experiment [12] is T1, Prostaglandin G/H synthase 2 (Homo sapiens) (UniProt P35354).
T1 sequence (whole entry): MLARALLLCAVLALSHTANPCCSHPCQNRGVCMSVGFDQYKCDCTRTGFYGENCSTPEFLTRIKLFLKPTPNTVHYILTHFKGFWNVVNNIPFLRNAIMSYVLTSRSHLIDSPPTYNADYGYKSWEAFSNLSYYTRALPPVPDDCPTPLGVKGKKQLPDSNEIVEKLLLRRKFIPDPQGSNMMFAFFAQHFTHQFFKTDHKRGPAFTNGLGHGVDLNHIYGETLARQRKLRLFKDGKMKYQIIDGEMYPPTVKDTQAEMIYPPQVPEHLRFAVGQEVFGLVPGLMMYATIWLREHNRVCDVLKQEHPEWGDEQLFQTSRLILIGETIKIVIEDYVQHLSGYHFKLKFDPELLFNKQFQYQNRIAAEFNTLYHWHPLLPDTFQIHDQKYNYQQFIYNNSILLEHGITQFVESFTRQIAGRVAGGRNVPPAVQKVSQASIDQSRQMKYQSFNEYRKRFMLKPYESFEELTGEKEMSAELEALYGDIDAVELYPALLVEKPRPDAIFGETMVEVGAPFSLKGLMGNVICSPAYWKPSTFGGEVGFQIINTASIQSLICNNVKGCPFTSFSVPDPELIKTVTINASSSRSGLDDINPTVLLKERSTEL
The experiment can be described thus: Inhibition of COX2 (unknown origin) at 10 umol/l by ELISA relative to control.

Experiment [13] is described as follows: Antioxidant activity assessed as hydroxyl radical scavenging activity by spectrophotometric analysis. It is filed as functional. An outline of the steps: (§4)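 Radical scavenging by ABTS, DPPH or hydroxyl radical, read spectrophotometrically. Activity was calculated from the percentage decrease in absorbance, with resveratrol as the positive control. Values are given with the standard deviation (SD).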

Experiment [14] in a line: Antioxidant activity assessed as DPPH radical scavenging activity by spectrophotometric analysis. It is filed as functional. Summed up: as §4
A short description of experiment [15]: Antioxidant activity assessed as ABTS radical scavenging activity by spectrophotometric analysis. The experiment is classed as functional. An outline of the steps: as §4

Turning to `C/C(=N\c1ccc([N+](=O)[O-])cc1)N1N=C(c2ccc(-c3ccccc3)cc2)OC1c1ccccc1O` (stereo not given), the Activity in experiment [1] is below 51.2%.

Turning to `COc1ccc2c(c1)c(CC(=O)O)c(C)n2C(=O)c1ccc(Cl)cc1` [INDOMETHACIN], the inhibition in vivo at 100 mg/kg in [2] is 30.4%; in experiment [3], 12.5%; in [5], 25.3%; in [7], 52.3 to 58.3%; in experiment [8], 43.6%; in [9], 46.1%. In addition, in [11], the inhibition in vivo at 100 mg/kg is 19.2%. Moreover, the inhibition in vivo at 25 mg/kg in [4] was determined as 19.1%. Besides, in experiment [6], the inhibition in vivo at 50 mg/kg was 25.9%. Further, in experiment [10], the Activity is 5.15 mg.

In turn, `Cc1cccc(-c2nnc(COc3ccc(/C=N/Nc4nc5ccccc5s4)cc3)o2)c1` showed an inhibition in experiment [12] of 35%.

As for `Oc1ccc(/C=C/c2cc(O)cc(O)c2)cc1` [RESVERATROL], the IC50 is 370 mM in [13], 0.99 mM in [14] and 1.42 mM in experiment [15].
